Assays:
Adenosine receptor A2a = Adenosine receptor A2a (Homo sapiens, UniProt P29274); assay: Inhibition of human adenosine A2A receptor expressed in FlpIn-CHO cells assessed as inhibition of NECA-induced cAMP accumulation incubated for 30 mins by fluorescence assay; assay type: functional, cell-based
D(2) dopamine receptor [1] = target: T1, D(2) dopamine receptor (Homo sapiens, UniProt P14416); assay: Agonist activity at human dopamine D2L receptor expressed in CHO cell membranes incubated for 1 hr by [35S]GTPgammaS binding assay; assay type: functional; conditions: for pEC50: cho
T1 sequence (P14416 whole entry): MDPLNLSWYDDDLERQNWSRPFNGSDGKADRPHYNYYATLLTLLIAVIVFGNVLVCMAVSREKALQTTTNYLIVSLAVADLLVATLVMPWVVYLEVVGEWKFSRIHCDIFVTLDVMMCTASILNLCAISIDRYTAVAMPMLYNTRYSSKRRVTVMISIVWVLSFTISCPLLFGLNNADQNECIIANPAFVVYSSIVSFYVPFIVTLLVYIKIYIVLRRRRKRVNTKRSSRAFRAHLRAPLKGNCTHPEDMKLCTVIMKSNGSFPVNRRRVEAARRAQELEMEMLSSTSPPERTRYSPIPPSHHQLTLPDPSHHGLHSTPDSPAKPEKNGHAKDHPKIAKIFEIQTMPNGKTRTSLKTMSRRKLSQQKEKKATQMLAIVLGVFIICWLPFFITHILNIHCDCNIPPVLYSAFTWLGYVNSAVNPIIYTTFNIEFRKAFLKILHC

D(2) dopamine receptor [2] = target: T1, D(2) dopamine receptor; assay: Agonist activity at human dopamine D2L receptor expressed in CHO cell membranes incubated for 1 hr by [35S]GTPgammaS binding assay relative to 100 uM quinelorane; assay type: functional
[3] = Fraction unbound in Wistar Han rat blood at 5 uM incubated for 4 hrs by dialysis and LC-MS/MS method; assay type: ADME, tissue-based
Summary of the method: (§1)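 Blood and brain tissue were taken from Wistar Han rat and tested in vitro. Percent fraction unbound was determined in each matrix (undiluted Fu). The brain:blood partition ratio (Kbb) was derived as an in vitro predictor of CNS penetration. Runs were in triplicate, and values are reported as mean ± SD.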

[4] = Fraction unbound in Wistar Han rat brain at 5 uM incubated for 4 hrs by dialysis and LC-MS/MS method; assay type: ADME, tissue-based; summary of the method: as §1
[5] = Blood-brain partition ratio in Wistar Han rat at 5 uM incubated for 4 hrs by dialysis and LC-MS/MS method; assay type: ADME, tissue-based; conditions: in vitro; summary of the method: as §1

Adenosine receptor A2a, sequence (P29274 whole entry): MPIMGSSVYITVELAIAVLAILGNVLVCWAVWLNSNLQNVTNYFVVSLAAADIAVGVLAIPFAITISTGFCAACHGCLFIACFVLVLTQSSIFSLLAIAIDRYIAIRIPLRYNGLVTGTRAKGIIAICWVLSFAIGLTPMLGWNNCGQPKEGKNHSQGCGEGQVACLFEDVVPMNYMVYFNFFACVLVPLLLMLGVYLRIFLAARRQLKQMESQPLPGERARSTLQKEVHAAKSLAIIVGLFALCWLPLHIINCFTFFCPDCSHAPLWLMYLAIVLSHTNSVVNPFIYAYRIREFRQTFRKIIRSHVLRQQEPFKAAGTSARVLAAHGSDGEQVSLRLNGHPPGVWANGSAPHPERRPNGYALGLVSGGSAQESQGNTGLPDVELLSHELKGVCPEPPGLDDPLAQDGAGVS

SMILES	IC50 (Adenosine receptor A2a; read-out: IC50) [nM]	IC50 (Adenosine receptor A2a; read-out: pIC50 (converted)) [nM]	EC50 (D(2) dopamine receptor [1]) [nM]	pEC50 (D(2) dopamine receptor [1])	Emax (D(2) dopamine receptor [2]) [%]	fraction unbound at 4 h, 5 µM [3]	fraction unbound at 4 h, 5 µM [4]	Kbb [5]
COC(=O)CCCCCCCCCCCNC(=O)CCCOc1ccc(CCNc2nc(N)n3nc(-c4ccco4)nc3n2)cc1	437	437	> 100000	< 4	–	–	–	–
CCCN(CCCCCCNc1nc(N)n2nc(-c3ccco3)nc2n1)CCc1cccc2c1CC(=O)N2	1780	1780	38	–	77	–	–	–
Nc1nc(NC2CCN(CCc3cccc4c3CC(=O)N4)CC2)nc2nc(-c3ccco3)nn12	1510	1510	> 100000	< 4	–	–	–	–
NC1CCN(CCc2cccc3c2CC(=O)N3)CC1	–	–	> 100000	< 4	–	–	–	–
O=C(O)C(F)(F)F.O=C1Cc2c(CCN3CCCNCC3)cccc2N1	–	–	> 100000	< 4	–	–	–	–
CN(CCCNc1nc(N)n2nc(-c3ccco3)nc2n1)CCc1cccc2c1CC(=O)N2	1120	1120	389	–	77	–	–	–
CCCN(CCCNC(=O)CCCCCCCCCCCNC(=O)OC(C)(C)C)CCc1cccc2c1CC(=O)N2	> 100000	–	114	–	66	–	–	–
CC(C)(C)OC(=O)NC1CCN(CCc2cccc3c2CC(=O)N3)CC1	–	–	> 100000	< 4	–	–	–	–
CCCN(CCCNC(=O)CCCNC(=O)CCCOc1ccc(CCNc2nc(N)n3nc(-c4ccco4)nc3n2)cc1)CCc1cccc2c1CC(=O)N2	110	110	785	–	68	–	–	–
CCCN1CCC[C@@H]2Cc3nc(N)ncc3C[C@H]21 [QUINELORANE]	–	–	–	7.35	–	–	–	–
CC(C)(C)OC(=O)N1CCCN(CCc2cccc3c2CC(=O)N3)CC1	–	–	> 100000	< 4	–	–	–	–
CCCN(CCCNC(=O)CCCC(=O)Oc1ccc(CCNc2nc(N)n3nc(-c4ccco4)nc3n2)cc1)CCc1cccc2c1CC(=O)N2	35	35.5	484	–	79	–	–	–
CCCN(CCCNc1nc(Oc2ccc(CCNc3nc(N)n4nc(-c5ccco5)nc4n3)cc2)nc(N2CCOCC2)n1)CCc1cccc2c1CC(=O)N2.O=CO	120	120	311	–	65	0.0222	0.0061	3.64
Nc1nc(N2CCCN(CCc3cccc4c3CC(=O)N4)CC2)nc2nc(-c3ccco3)nn12.O=C(O)C(F)(F)F	1480	1480	> 100000	< 4	–	–	–	–
CCCN(CCCNC(=O)CCCCCCCCCCCNC(=O)CCCOc1ccc(CCNc2nc(N)n3nc(-c4ccco4)nc3n2)cc1)CCc1cccc2c1CC(=O)N2	1070	1070	1400	–	38	–	–	–
CCCN(CCCNC(=O)CCCCCCCNC(=O)CCCOc1ccc(CCNc2nc(N)n3nc(-c4ccco4)nc3n2)cc1)CCc1cccc2c1CC(=O)N2	41	40.7	501	–	77	–	–	–
Nc1nc(N2CCN(CCc3cccc4c3CC(=O)N4)CC2)nc2nc(-c3ccco3)nn12	59	58.9	> 100000	< 4	–	0.0605	0.0563	1.07
CCCN(CCCNC(=O)CCCOc1ccc(CCNc2nc(N)n3nc(-c4ccco4)nc3n2)cc1)CCc1cccc2c1CC(=O)N2	18	18.2	204	–	95	–	–	–
CCCN(CCc1cccc2c1CC(=O)N2)c1nc(N)n2nc(-c3ccco3)nc2n1	32	32.4	> 100000	< 4	–	–	–	–
Nc1nc(NCCc2ccc(O)cc2)nc2nc(-c3ccco3)nn12 [ZM-241385]	–	–	> 100000	< 4	–	0.0647	0.0849	0.76
O=C1Cc2c(CCN3CCNCC3)cccc2N1	–	–	> 100000	< 4	–	–	–	–
CCCN(CCCNc1nc(N)n2nc(-c3ccco3)nc2n1)CCc1cccc2c1CC(=O)N2	912	912	88	–	89	0.198	0.153	1.29
Nc1nc(NCCc2ccc(Oc3nc(Cl)nc(N4CCOCC4)n3)cc2)nc2nc(-c3ccco3)nn12	135	135	> 100000	< 4	–	–	–	–
CCCN(CCCNC(=O)COc1ccc(CCNc2nc(N)n3nc(-c4ccco4)nc3n2)cc1)CCc1cccc2c1CC(=O)N2	63	63.1	148	–	88	–	–	–
CC(C)(C)OC(=O)N1CCN(CCc2cccc3c2CC(=O)N3)CC1	–	–	> 100000	< 4	–	–	–	–
CC(C)(C)OC(=O)N1CCC(Nc2nc(N)n3nc(-c4ccco4)nc3n2)CC1	1740	1740	–	–	–	–	–	–
